Assay results published in publication PMC6139374 (Cell, 2018).
“And” between values parts separate entries of the source, which are not always exact repeats. Equal entries are not always repeated. One block for each molecule: values may come before it. Where no end group is shown, it is not given here. Side-chain parts run from the residue outwards. [ ]: non-standard residue; d: D form. Dap = NC[C@H](N)C(=O)O

What was measured:
[1] = molecular target: FL-Akt1-pThr308/pSer473 (A1) and FL-Akt1-pThr308/2pSer477,Thr479 (A6) (Homo sapiens, UniProt P31749); assay: Kinase inhibition assays with Akt inhibitors; format: biochemical; conditions: 250 μM ATP, 20 μM GSK3 peptide
Akt1 PH domain [2] = molecular target: T1, Akt1 PH domain (Homo sapiens, UniProt P31749); assay: Competition binding assay displacing fluorescein-labeled PIP3; conditions: competition with fluorescein-labeled PIP3
Outline: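 Competition format: 50 nM fluorescein-labeled soluble PIP3 with 1 μM Akt PH domain and varied unlabeled soluble phosphoinositide competitor (PIP3 di-C6 or PI(3,4)P2 di-C8). Buffer was 50 mM HEPES pH 7.5, 2 mM DTT, 0.05 mg/ml ovalbumin; incubated 30 min at room temperature, then fluorescence anisotropy read. Sigmoidal fit gave IC50, converted to Ki using free labeled ligand, free PH domain and probe Kd.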

[3] = molecular target: non-C-terminally phosphorylated Akt1 (A2) (Homo sapiens, UniProt P31749); assay: Kinase assay, effect of phosphoinositides on activity; format: biochemical; conditions: 250 μM ATP, 20 μM GSK3 peptide, 10 mM MgCl2
Outline: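 Also present: 250 μM ATP with 32P-γ-ATP and 20 μM biotinylated GSK3 peptide. Added either 400 μM DOPC vesicles with 5 mol% PIP3 or 20 μM soluble PI(3,4)P2 (di-C8). Product was captured on 30 kDa filters and counted by scintillation; runs done at least twice.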

GSK3 peptide substrate = assay: Radiometric kinase assay, steady-state kinetics of semisynthetic Akt1 forms; format: biochemical; conditions: for catalytic efficiency (kcat/Km), fold lower relative to A1: compared with pThr308/pSer473 form A1; for kcat/Km, within fold of that of A2: low kcat/Km, compared with non-C-terminally phosphorylated enzyme A2
Akt1 PH domain [4] = molecular target: T1, Akt1 PH domain; assay: Fluorescent binding assay of PIP3 with Mg addition; conditions: Mg addition up to 10 mM
[5] = molecular target: pSer477,pThr479 Akt1 (A6) (Homo sapiens, UniProt P31749); assay: Kinase assay, effect of PIP3 on activity; format: biochemical; conditions: addition of excess soluble PIP3
[6] = molecular target: FL-Akt1-pThr308/pSer473 (A1) (Homo sapiens, UniProt P31749); assay: Fluorescence anisotropy binding of soluble PIP3; conditions: fluorescein-labeled soluble PIP3 (di-C6), 50 nM
Outline: (§1)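 Varying concentrations of semisynthetic full-length Akt1 were mixed with 50 nM fluorescein-labeled soluble PIP3 (di-C6). Buffer was 50 mM HEPES pH 7.5, 2 mM DTT, 0.05 mg/ml ovalbumin; incubated 30 min at room temperature. Fluorescence anisotropy was recorded at 23°C.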

[7] = molecular target: FL-Akt1-pThr308/non-p C tail (A2) (Homo sapiens, UniProt P31749); assay: Fluorescence anisotropy binding of soluble PIP3; conditions: stated as nearly identical to the value for A1
Outline: as §1

[8] = molecular target: FL-Akt1-pThr308, pSer477,pThr479 (A6) (Homo sapiens, UniProt P31749); assay: Fluorescence anisotropy binding of soluble PIP3
Outline: as §1

[9] = molecular target: non-phosphorylated FL-Akt1 (A9) (Homo sapiens, UniProt P31749); assay: Fluorescence anisotropy binding of soluble PIP3; conditions: fluorescein-labeled soluble PIP3, 50 nM
Outline: as §1

Akt1 = Akt1 (human, UniProt P31749 1-480); assay: kinase inhibition assay
[10] = molecular target: non-C-terminally phosphorylated Akt1, C-terminally labeled with fluorescein (human) (UniProt P31749); assay: fluorescence polarisation

T1 sequence (P31749 1-121): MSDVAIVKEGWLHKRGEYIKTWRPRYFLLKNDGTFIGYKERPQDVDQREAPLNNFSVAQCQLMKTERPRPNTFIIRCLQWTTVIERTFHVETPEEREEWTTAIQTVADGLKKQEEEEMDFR
Sequence of FL-Akt1-pThr308, pSer477,pThr479 (A6) (P31749 whole entry): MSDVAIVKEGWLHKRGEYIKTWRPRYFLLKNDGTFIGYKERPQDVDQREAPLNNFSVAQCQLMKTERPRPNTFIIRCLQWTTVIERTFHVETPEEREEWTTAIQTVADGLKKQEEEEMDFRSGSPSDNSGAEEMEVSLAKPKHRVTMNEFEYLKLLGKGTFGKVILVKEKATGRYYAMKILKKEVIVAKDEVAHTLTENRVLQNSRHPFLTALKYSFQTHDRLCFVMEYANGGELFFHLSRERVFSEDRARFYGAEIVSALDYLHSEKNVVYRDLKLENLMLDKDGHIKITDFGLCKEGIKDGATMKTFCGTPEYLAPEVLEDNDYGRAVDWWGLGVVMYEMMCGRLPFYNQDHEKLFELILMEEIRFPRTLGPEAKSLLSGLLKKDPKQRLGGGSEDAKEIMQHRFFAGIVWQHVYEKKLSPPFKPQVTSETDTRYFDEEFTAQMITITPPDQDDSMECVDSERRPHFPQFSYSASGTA
Sequence of FL-Akt1-pThr308/pSer473 (A1) and FL-Akt1-pThr308/2pSer477,Thr479 (A6) (P31749 whole entry, the tested form may be a part): as the sequence (P31749 whole entry) above
Sequence of non-C-terminally phosphorylated Akt1 (A2) (P31749 whole entry): as above
Sequence of Akt1 (P31749 whole entry): as above
Sequence of FL-Akt1-pThr308/non-p C tail (A2) (P31749 whole entry): as above
Sequence of FL-Akt1-pThr308/pSer473 (A1) (P31749 whole entry): as above
Sequence of pSer477,pThr479 Akt1 (A6) (P31749 whole entry): as above
Sequence of non-phosphorylated FL-Akt1 (A9) (P31749 whole entry): as above

Molecule: CC(C)NC[C@@H](C(=O)N1CCN(c2ncnc3c2[C@H](C)C[C@H]3O)CC1)c1ccc(Cl)cc1 [GDC0068]
- apparent Ki ratio, A6 relative to A1 ([1]; Ki lower for A1, higher for A6): 8 fold

- sensitivity of A6 relative to A1 to the inhibitor [1]: distinct sensitivities
Molecule: NC1(c2ccc(-c3nc4ccn5c(=O)[nH]nc5c4cc3-c3ccccc3)cc2)CCC1 [MK2206]

- binding to Akt1 PH domain (Akt1 PH domain [2]): high affinity
- stimulation of enzymatic activity of A2 [3]: did not stimulate
Molecule: CCCCCCCC(=O)OC[C@H](COP(=O)(O)O[C@H]1[C@H](O)[C@@H](O)[C@H](OP(=O)(O)O)[C@@H](OP(=O)(O)O)[C@H]1O)OC(=O)CCCCCCC [soluble PI(3,4)P2]

Molecule: A1: semisynthetic full-length Akt1, pThr308/pSer473
- catalytic efficiency, fold larger than that of Asp473 form A4 (GSK3 peptide substrate; A1 vs A4): > 100 fold and 100 fold
- kcat/Km, fold greater than that of A2 (GSK3 peptide substrate; pThr308 set of full-length Akt1, v/[E] vs [ATP]): about 500 fold

Molecule: A3: full-length Akt1 pSer473 form lacking phosphorylation at Thr308
- catalytic efficiency (kcat/Km), fold lower relative to A1 (GSK3 peptide substrate): 500 fold

Molecule: A4: full-length Akt1 pThr308, Asp473 form
- kcat/Km, within fold of that of A2 (GSK3 peptide substrate): ≤ 3 fold

- activity, fold more active than A1 (GSK3 peptide substrate; compared with pSer473 form A1): ~ 2 fold
Molecule: A5: full-length Akt1 pThr308, triply phosphorylated C-tail form

Molecule: A6: full-length Akt1 pThr308 with pSer477/pThr479
- catalytic efficiency (kcat/Km), fold lower relative to A1 (GSK3 peptide substrate): 8 fold

Molecule: A7: full-length Akt1 pThr308, pSer477 form
- kcat/Km, within fold of that of A2 (GSK3 peptide substrate): ≤ 3 fold

Molecule: A8: full-length Akt1 pThr308, pSer479 form as printed
- kcat/Km, within fold of that of A2 (GSK3 peptide substrate): ≤ 3 fold

Molecule: A12: R144A point mutation in the context of pSer473 Akt1
- catalytic efficiency (kcat/Km), fold lower relative to A1 (GSK3 peptide substrate): ~ 50 fold

- increase of Kd on Mg addition (Akt1 PH domain [4]): ~ 3 fold
- effect on catalytic activity of A6 [5]: minimally impacted
- stimulation of enzymatic activity of A2 [3]: did not stimulate
- Kd [6]: ~200 nM
- Kd [7]: ~200 nM
- Kd, fold greater than for A1 or A2 ([8]; A6 vs A1 or A2, weakened binding): 4 fold
- Kd ([8]; fluorescein-labeled soluble PIP3, 50 nM): 800 nM
- Kd [9]: 90 nM
Molecule: phosphatidyl inositol 3,4,5-triphosphate [soluble PIP3]

B1: A16: Δ143-Akt1-pThr308 construct possessing Asp473 (protein, UniProt P31749 1-480, looked up, variant del1-143 S473D)
RAC-alpha …: RVTMNEFEYLKLLGKGTFGKVILVKEKATGRYYAMKILKKEVIVAKDEVAHTLTENRVLQNSRHPFLTALKYSFQTHDRLCFVMEYANGGELFFHLSRERVFSEDRARFYGAEIVSALDYLHSEKNVVYRDLKLENLMLDKDGHIKITDFGLCKEGIKDGATMKTFCGTPEYLAPEVLEDNDYGRAVDWWGLGVVMYEMMCGRLPFYNQDHEKLFELILMEEIRFPRTLGPEAKSLLSGLLKKDPKQRLGGGSEDAKEIMQHRFFAGIVWQHVYEKKLSPPFKPQVTSETDTRYFDEEFTAQMITITPPDQDDSMECVDSERRPHFPQFDYSASGTA
modifications: pThr308
- kcat/Km, within fold of each other (GSK3 peptide substrate; Δ143-Akt1-pThr308 constructs A15-A18): ≤ 3 fold

- Ki (Akt1): 3600 nM
Molecule: GRPRTT[Dap]([Ac-ATP‑γS])FAE [GSK3 peptide-ATP conjugate bisubstrate analog]

- Kd [10]: 200 nM
B2: GST-PDK1 (enzyme)
chain: MARTTSQLYDAVPIQSSVVLCSCPSPSMVRTQTESSTPPGIPGGSRQGPAMDGTAAEPRPGAGSLQHAQPPPQPRKKRPEDFKFGKILGEGSFSTVVLARELATSREYAIKILEKRHIIKENKVPYVTRERDVMSRLDHPFFVKLYFTFQDDEKLYFGLSYAKNGELLKYIRKIGSFDETCTRFYTAEIVSALEYLHGKGIIHRDLKPENILLNEDMHIQITDFGTAKVLSPESKQARANSFVGTAQYVSPELLTEKSACKSSDLWALGCIIYQLVAGLPPFRAGNEYLIFQKIIKLEYDFPEKFFPKARDLVEKLLVLDATKRLGCEEMEGYGPLKAHPFFESVTWENLHQQTPPKLTAYLPAMSEDDEDCYGNYDNLLSQFGCMQVSSSSSSHSLSASDTGLPQRSGSNIEQYIHDLDSNSFELDLQFSEDEKRLLLEKQAGGNPWHQFVENNLILKMGPVDKRKGLFARRRQLLLTEGPHLYYVDPVNKVLKGEIPWSQELRPEAKNFKTFFVHTPNRTYYLMDPSGNAHKWCRKIQEVWRQRYQSHPDAAVQ
